Experiments:
[1] = target: T1, Mu-type opioid receptor (Homo sapiens, UniProt P35372); experiment: biochemical; type: cell-based, CHO
[2] = target: Delta-type opioid receptor (Homo sapiens, UniProt P41143); experiment: Displacement of [3H]DADLE from human recombinant delta opioid receptor expressed in CHO cells; type: cell-based
Method in brief: (§1)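 Stably transfected CHO cells (hDOR-CHO for [3H]DADLE, hKOR-CHO for [3H]U69,593) grown in DMEM with 10% FBS and G-418 (0.10-0.2 mg/mL) under 5% CO2 at 37 °C. Monolayers harvested and frozen at −80 °C before membrane use; n=3.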

[3] = target: Kappa-type opioid receptor (Homo sapiens, UniProt P41145); experiment: Displacement of [3H]U69593 from human recombinant kappa opioid receptor expressed in CHO cells; type: cell-based
Method in brief: as §1

[4] = target: T1, Mu-type opioid receptor; experiment: Agonist activity at human recombinant mu opioid receptor expressed in CHO cells assessed as stimulation of [35S]GTPgammaS binding after 3 hrs by liquid scintillation counting relative to DAMGO; type: functional, cell-based
Method in brief: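 Same [35S]GTPγS membrane assay in hMOR-CHO: 50 pM radioligand, 10 μM GDP, 3 h at 25 °C, GF/B filtration, scintillation counting.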

[5] = target: T1, Mu-type opioid receptor; experiment: Agonist activity at human recombinant mu opioid receptor expressed in CHO cells assessed as stimulation of [35S]GTPgammaS binding after 3 hrs by liquid scintillation counting; type: functional, cell-based
Method in brief: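 hMOR-CHO membranes (50 μg protein) grown in DMEM/F-12 with 10% FBS and G-418. Incubated 3 h at 25 °C with 50 pM [35S]GTPγS in 50 mM Tris-HCl pH 7.4, 100 mM NaCl, 10 mM MgCl2, 1 mM EDTA, 1 mM DTT, 10 μM GDP and 0.1% BSA. Nonspecific binding defined with 40 μM GTPγS. Bound label separated on GF/B filters and scintillation counted; n=3.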

[6] = target: T1, Mu-type opioid receptor; conditions: CHO

Delta-type opioid receptor, sequence (P41143 whole entry): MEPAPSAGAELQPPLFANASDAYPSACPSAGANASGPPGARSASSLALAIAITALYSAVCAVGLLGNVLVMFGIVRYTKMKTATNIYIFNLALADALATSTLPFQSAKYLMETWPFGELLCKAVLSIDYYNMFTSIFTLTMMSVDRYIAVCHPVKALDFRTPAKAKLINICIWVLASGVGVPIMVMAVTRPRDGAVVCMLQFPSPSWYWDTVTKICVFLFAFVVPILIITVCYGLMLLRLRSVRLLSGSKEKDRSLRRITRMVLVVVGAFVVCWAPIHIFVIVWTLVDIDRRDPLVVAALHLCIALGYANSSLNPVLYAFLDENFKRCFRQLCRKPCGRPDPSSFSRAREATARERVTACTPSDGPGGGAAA
T1 sequence (P35372 whole entry): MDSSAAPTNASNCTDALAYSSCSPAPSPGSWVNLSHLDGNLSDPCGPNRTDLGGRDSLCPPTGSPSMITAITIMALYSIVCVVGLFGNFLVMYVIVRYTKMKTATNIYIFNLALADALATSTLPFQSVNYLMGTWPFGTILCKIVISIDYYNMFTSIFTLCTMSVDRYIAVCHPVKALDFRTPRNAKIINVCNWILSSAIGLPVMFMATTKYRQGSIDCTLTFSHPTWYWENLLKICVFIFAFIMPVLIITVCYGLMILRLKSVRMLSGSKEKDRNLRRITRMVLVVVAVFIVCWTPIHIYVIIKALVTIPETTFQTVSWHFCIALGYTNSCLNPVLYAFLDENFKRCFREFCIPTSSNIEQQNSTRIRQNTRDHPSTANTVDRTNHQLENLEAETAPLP
Kappa-type opioid receptor, sequence (P41145 whole entry): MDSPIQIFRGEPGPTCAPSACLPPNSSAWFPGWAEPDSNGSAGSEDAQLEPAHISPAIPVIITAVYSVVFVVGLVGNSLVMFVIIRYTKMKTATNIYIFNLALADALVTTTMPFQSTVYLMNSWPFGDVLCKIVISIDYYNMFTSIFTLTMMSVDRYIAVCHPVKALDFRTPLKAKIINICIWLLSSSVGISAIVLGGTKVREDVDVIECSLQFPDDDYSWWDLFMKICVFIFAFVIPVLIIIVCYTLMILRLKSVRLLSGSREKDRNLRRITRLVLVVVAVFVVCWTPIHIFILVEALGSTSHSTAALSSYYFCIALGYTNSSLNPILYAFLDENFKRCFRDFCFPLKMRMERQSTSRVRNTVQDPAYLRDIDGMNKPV

SMILES | Ki [1] | Ki [2] | Ki [3] | Emax [4] | ED50 [5] | Ke [6]
CC[C@]12CCN(C[C@H](O)c3ccccc3)C[C@H]1Oc1ccc(O)cc12 | 1330 nM | 3100 nM | 9500 nM | 36% | – | –
CC[C@@]12CCN(C[C@@H](O)c3ccccc3)C[C@@H]1Oc1ccc(O)cc12 | 9.3 nM | 443 nM | 413 nM | – | – | –
CC[C@@]12CCN(C)C[C@@H]1Oc1ccc(O)cc12 | 15.9 nM | 1350 nM | 450 nM | – | – | –
CC[C@]12CCN(C)C[C@H]1Oc1ccc(O)cc12 | 1330 nM | 4270 nM | – | 45% | 241 nM | –
CC[C@]12CCN(C[C@@H](O)c3ccccc3)C[C@H]1Oc1ccc(O)cc12 | 600 nM | 2490 nM | – | 100% | – | –
CC[C@]12CCNC[C@H]1Oc1ccc(O)cc12 | 3500 nM | – | – | 97% | 150 nM | –
CC[C@@]12CCN(C[C@H](O)c3ccccc3)C[C@@H]1Oc1ccc(O)cc12 | 80 nM | 807 nM | 1090 nM | – | – | –
CC[C@]12CCN(CCc3ccccc3)C[C@H]1Oc1ccc(O)cc12 | 200 nM | 2690 nM | 2320 nM | 84% | 24 nM | –
CC[C@@]12CCNC[C@@H]1Oc1ccc(O)cc12 | 48 nM | – | – | – | – | 95 nM

— ChEMBL document CHEMBL1154776, “Probes for narcotic receptor mediated phenomena. 39. Enantiomeric N-substituted benzofuro[2,3-c]pyridin-6-ols: synthesis and topological relationship to oxide-bridged phenylmorphans” (J Med Chem, 2009)
